Assay outcomes (PubChem BioAssay)
Hits are enriched below; roughly 1.2% of the tested compounds scored in any of these assays.
procasp3 activ = procaspase-3 (human) activation; P42574; recombinant procaspase-3 D3A, Ac-DEVD-pNA absorbance 405 nm; activation, % at 8.5 µM; 330,000 tested, 0.11% active;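 active = activation above the mean of all tested compounds plus 3 SD, cut at about 21% in these data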;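 note: 0% = DMSO alone and 100% = DMSO wells spiked with extra 5 µM PC-3 D3A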
Target sequence (P42574 whole entry D9A/D28A/D175A): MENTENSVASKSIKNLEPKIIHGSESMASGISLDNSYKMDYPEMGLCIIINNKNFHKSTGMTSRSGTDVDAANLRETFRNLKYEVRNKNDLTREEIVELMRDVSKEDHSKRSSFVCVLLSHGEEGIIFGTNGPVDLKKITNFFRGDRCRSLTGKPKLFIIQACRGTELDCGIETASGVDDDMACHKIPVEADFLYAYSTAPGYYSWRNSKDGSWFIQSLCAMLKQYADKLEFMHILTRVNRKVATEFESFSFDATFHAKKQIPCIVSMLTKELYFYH
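Assay system – Procaspase-3 D3A mutant, all three cleavage aspartates alanine · Controls – DMSO-only low control, 5 µM PC-3 D3A high control · Schedule – 1 h compound preincubation, 2 h substrate hydrolysis at 25 °C · Signal – 405 nm absorbance of p-nitroaniline, reads at 0 and 120 min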
Bfl-1 A1 inh = inhibitors of the anti-apoptotic protein A1, read as caspase activation. MEF A1-2A-BIM cells, Caspase-Glo 3/7 luminescence, 3 h; percent of clofoctol response, vehicle zero. caspase activation, % (test concentration not listed). 330,000 tested, 0.066% active;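 active = over half of replicate activation scores above 10%, or exactly half above 10 with the replicate mean above 10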
procasp7 counter = counter-screen: procaspase-7 (human) activation; activation, % at 8.5 µM; 330,000 tested, 0.093% active; recombinant procaspase-7, Ac-DEVD-pNA absorbance 405 nm; D23A/D198A/D206A triple mutant, cannot self-cleave; scale: DMSO 0, 5 µM enzyme 100; P55210;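 active = percent activation above the screen-wide mean plus 3 SD, cut at about 25% in these data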
Target sequence (P55210 whole entry D23A/D198A/D206A): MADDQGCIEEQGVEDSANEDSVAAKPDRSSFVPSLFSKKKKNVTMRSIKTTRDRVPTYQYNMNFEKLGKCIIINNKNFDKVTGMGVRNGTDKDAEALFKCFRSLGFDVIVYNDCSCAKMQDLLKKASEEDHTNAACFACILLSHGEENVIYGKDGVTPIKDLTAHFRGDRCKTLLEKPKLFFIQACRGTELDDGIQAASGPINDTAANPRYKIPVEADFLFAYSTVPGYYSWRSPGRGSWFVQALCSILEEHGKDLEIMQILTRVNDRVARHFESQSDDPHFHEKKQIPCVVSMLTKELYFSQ
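Assay system: Uncleavable procaspase-7 mutant enzyme / Input: 2 µM procaspase-7 mutant as dispensed / Dosing: single nominal 8.5 µM compound dose, 0.8% DMSO final / Timing: 1 h enzyme–compound preincubation and 2 h substrate reaction, both 25 °C / Detection: p-Nitroaniline absorbance at 405 nm, read at 0 and 120 min / Replication: singlicate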
MsrA inh = bovine MsrA inhibition | AID 651718 | 360,000 tested, 0.75% active | inhibition, % at 15.5 µM | purified bovine MsrA, absorbance read-out; in the data active = inhibition above about 4.5%;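 note: 0% = vehicle wells with enzyme and 100% = reference inhibitor wells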
bovine MsrA act = activates bovine MsrA enzyme. AID 602163. 360,000 tested, 0.3% active. purified bovine MsrA, absorbance read-out. activation, % at 10.6 µM; in the data active = activation above about 7.5%;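 note: 0% = vehicle and 100% = reference activator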
Numbers without * were called inactive; nt = not tested or not shown.

SMILES | procasp3 activ | Bfl-1 A1 inh | procasp7 counter | MsrA inh | bovine MsrA act
Cc1ccccc1NC(=O)N(C)[C@H]1C[C@H]2c3[nH]c4c(-c5ccc6c(c5)OCO6)cccc4c3CCN2C(=O)[C@H]1[C@H](C)O | nt | nt | nt | -0.5 | nt
Cc1ccc(C)c(-n2sc3ccc(F)cc3c2=O)c1 | -25.9 | -1.0 | -23.6 | 1.3 | 13.0*
Cc1ccccc1CN1CCC(n2nccc2NC(=O)CCOc2ccccc2)CC1 | 2.1 | -1.1 | 5.7 | -0.6 | 0.3
O=C(N[C@H](C(=O)N1CCC[C@H]1C(=O)NCCc1ccccc1Cl)C1CCCCC1)c1cccs1 | nt | nt | nt | 0.2 | nt
O=C(Nc1ccc(-c2nc3cc(NC(=O)c4cccs4)ccc3o2)cc1)c1cccs1 | 2.7 | 17.4* | -5.4 | 0.4 | -1.4
Nc1nnc(N2CCCCC2)s1 | 10.2 | -0.2 | -3.0 | -0.5 | -0.6
CCN(C(=O)CCN1C(=O)c2ccccc2S1(=O)=O)c1ccccc1 | 9.4 | 5.7* | 8.0 | 1.4 | -10.7
O=C(/C=C/c1ccco1)NC(=S)NNC(=O)c1ccco1 | 7.5 | 0.9 | -4.0 | 6.6* | -14.0
Cc1ccnc(NC(=O)c2ccc(S(=O)(=O)N3CCCCCC3)cc2)c1 | 13.8 | 1.3 | 0.5 | 0.8 | -2.8
Cc1cc(C)c(S(=O)(=O)/N=C2/C=C(SCC(=O)O)C(=O)c3ccccc32)cc1C | nt | nt | nt | nt | 9.4*
CN(CC(=O)Nc1cccc(F)c1)C(=O)CCc1nc2sc3c(c2c(=O)[nH]1)CCCC3 | 5.1 | -0.9 | -2.7 | 0.3 | 0.0
O[C@@H](Cc1ccccc1)[C@@H](/C=C/c1ccccc1)NCCc1ccccc1 | nt | nt | nt | 0.4 | nt
Nc1c(C(=O)Nc2ccc(S(=O)(=O)N3CCCC3)cc2)sc2nc3ccc(OC(F)(F)F)cc3cc12 | -15.5 | 14.8* | -24.2 | nt | -2.6
CC(C)NC(=O)C1(C)CCN1CCC(=O)c1ccccc1 (configuration not stated) | nt | nt | nt | 1.6 | -6.9
Cc1cc(C(=O)Nc2nnc(-c3ccccc3)s2)no1 | -2.8 | 0.0 | 2.1 | 4.6* | -7.6
C(=N\n1cncn1)/c1ccc(N2CCOCC2)cc1 | 2.8 | 1.1 | 0.9 | 5.3* | -18.1
CCOC(=O)c1ccc(-c2c(C)cc3oc(=O)cc(-c4ccccc4)c3c2C)cc1 | 4.7 | nt | -2.7 | 1.4 | -1.9
CC(C)(C)OC(=O)N1CCC(NC(=O)c2nc[nH]c2C(=O)NCc2ccccc2)CC1 | 1.0 | 1.8 | 4.5 | 0.7 | 0.7
CC(=O)Nc1cc(-c2ccc(S(C)(=O)=O)cc2)cn2c(-c3ccc(F)c(Cl)c3)cnc12 | nt | nt | nt | 0.6 | -1.5
Cc1cc(O)cc(=O)n1-c1cc(F)c(F)c(F)c1 | nt | nt | nt | 1.0 | nt
Cc1c(CC(=O)NCC(=O)O)c(=O)oc2cc3c(cc12)CCC(C)(C)O3 | 3.8 | 1.9 | 1.4 | 4.6* | -3.6
CC(C)C1S/C(=N/N=C/c2ccco2)NC1=O (configuration not stated) | -13.6 | 0.5 | -17.3 | 4.7* | 0.0
Nc1nc(=S)c2ncn(C3CCCCC3)c2[nH]1 | nt | nt | nt | 4.6* | 2.9
COC(=O)N/N=C/c1c[nH]c2ccccc12 | -2.9 | 1.5 | 0.9 | 0.9 | -0.9
COc1cc(C(=O)Nc2cccc(S(=O)(=O)N3CCCC3)c2)c([N+](=O)[O-])cc1OC | -6.0 | -0.7 | 2.8 | 4.6* | -2.1
SMILES | procasp3 activ | Bfl-1 A1 inh | procasp7 counter | MsrA inh | bovine MsrA act
CCOC(=O)C1CCN(C2=NC(=O)/C(=C/c3ccc(Cl)cc3)S2)CC1 | 0.2 | 0.4 | 2.0 | 4.7* | -2.8
CCCCNC(=S)N/N=C/c1ccc(C)s1 | 3.0 | -0.5 | 4.4 | 4.7* | -2.5
N=C(N)N=Nc1c(O)[nH]c2ccc(Br)cc12 | 8.3 | -0.1 | 1.0 | 4.6* | -1.4
O=C(N=Nc1c(O)[nH]c2ccc([N+](=O)[O-])cc12)c1cc(-c2ccccc2Cl)nc2ccccc12 | 2.9 | 48.3* | 3.0 | -1.2 | -4.7
c1ccc(Cn2cc(CCOCc3ccccn3)c3ccccc32)cc1 | nt | nt | nt | 0.5 | nt
COc1ccc(C2C3=C(CC(c4ccco4)CC3=O)Nc3ccccc3N2C(C)=O)cc1 (configuration not stated) | -3.3 | 1.2 | 0.8 | 5.3* | -4.1
CC1CCN(C2(O)C(=O)Nc3ccc([N+](=O)[O-])cc32)CC1 (configuration not stated) | 0.3 | 1.9 | 1.4 | 6.6* | -13.4
O=C(CSc1cccc[n+]1[O-])NC1CCCCC1 | -3.9 | 8.3* | 1.1 | 1.0 | -8.2
CC1CCN(S(=O)(=O)c2ccc(C(=O)Nc3nnc(-c4ccco4)o3)cc2)CC1 | 4.1 | 0.2 | -2.5 | 1.0 | -12.3
C[C@H](c1ccccc1)N1C[C@@H](COCc2ccccc2)Oc2cccc(Oc3ccc(C(C)(C)C)cc3)c2S1(=O)=O | nt | nt | nt | -0.4 | nt
COCc1cc(C)nc(OCC(=O)N/N=C/c2ccc(O)cc2O)c1C#N | 1.7 | 0.5 | 3.6 | 4.5* | -3.4
Cc1ccc2nc(CN(C)C(=O)[C@H](CCc3ccccc3)NC(=O)[C@H]3O[C@@H](n4cnc5c(N)ncnc54)[C@H](O)[C@@H]3O)[nH]c2c1 | nt | nt | nt | 0.1 | nt
Cc1ccc2cc(S(=O)(=O)NCCCN3CCOCC3)ccc2c1 | -4.9 | -1.0 | -5.0 | -0.2 | -1.4
CCOC(=O)CSc1ncnc2c1nnn2-c1ccc(F)cc1 | 5.0 | -2.5 | 7.5 | 0.4 | -2.8
COc1ccc(-c2ccc3c(c2)S(=O)(=O)c2cccc(C(=O)NCc4cccc(OC(F)(F)F)c4)c2C3=O)cc1OC | 3.5 | 38.7* | -8.4 | nt | -1.9
COc1ccc(C2=Nn3c(nnc3-c3ccccc3OC)SC2)cc1OC1CCOC1 (configuration not stated) | -5.4 | -0.2 | -1.5 | 4.6* | -1.8
CC(C)[C@H](NC(=O)c1ccc(Cl)cc1Cl)C(=O)N1CCC[C@H]1C(=O)NCCc1ccccc1Cl | nt | nt | nt | 0.0 | nt
C/C(=N\NC(=O)c1cccc(S(=O)(=O)N2CCOCC2)c1)c1ccc(C)cc1 | 12.4 | 0.1 | 2.6 | 0.7 | -1.6
Cn1c(=O)c2c(ncn2Cc2ccc(O)c([N+](=O)[O-])c2)n(C)c1=O | nt | nt | nt | -0.1 | nt
Cc1ccsc1/C=N/NC(=O)c1ccc2c(c1)OCCO2 | -1.7 | -5.7 | 8.0 | 3.5 | -4.9
COc1ccc(OC)c(S(=O)(=O)NCC2CCN(C(=O)C(=O)c3cccs3)CC2)c1 | nt | nt | nt | 1.1 | nt
O=C(NCc1ccccc1Cl)c1cccc2c1C(=O)c1ccc(-c3ccc(OC(F)(F)F)cc3)cc1S2(=O)=O | -2.0 | 10.4* | 1.8 | nt | -2.0
N#CCn1nnc(-c2ccc3c(c2)OCO3)n1 | 10.8 | 6.7* | -5.2 | 0.3 | -2.5
CCOc1cccc(-c2c(C(=O)N/N=C/c3ccc(C)s3)nnn2-c2nonc2N)c1 | -1.4 | -0.9 | -3.6 | 2.8 | -0.8
CCN1/C(=C(\O)c2ccccc2)C(=O)c2ccccc2S1(=O)=O | -7.7 | 0.5 | -1.4 | 4.8* | -3.1
O=C(Cn1ncc(Cl)c(Cl)c1=O)NCC1CCCCC1 | -4.7 | 10.0* | 3.1 | 0.1 | -3.1
O=C(CCN1C(=O)S/C(=C\c2ccc(F)cc2)C1=O)Nc1ccc(C(=O)O)c(O)c1 | -2.8 | -8.7 | 4.4 | 3.6 | -13.8
